In ChEMBL document CHEMBL1150625, “New terpenoid constituents from Eunicea pinta” (J Nat Prod, 2002):
In brackets after ≈: the same amount, converted by molar mass. Activity calls are given as the source filed them. No cut-off for these calls is given here.

Legend:
[1] = system: Mycobacterium tuberculosis; assay: Antitubercular activity against Mycobacterium tuberculosis H37Rv assessed as inhibition of microbial growth at 6.25 ug/mL; assay type: functional
[2] = system: ACHN; assay: Cytotoxicity against human ACHN cells; assay type: functional, cell-based
In short: (§1)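 Tested in vitro in the NCI 60 human tumour cell-line panel, with the screen run at the National Cancer Institute. Growth inhibition was read for each line and reported as IC50 in µg/mL.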

[3] = system: CAKI-1; assay: Cytotoxicity against human Caki1 cells; assay type: functional, cell-based; in short: as §1
[4] = system: A498; assay: Cytotoxicity against human A498 cells; assay type: functional, cell-based; in short: as §1
[5] = system: MOLT-4; assay: Cytotoxicity against human MOLT4 cells; assay type: functional, cell-based; in short: as §1
[6] = system: SR; assay: Cytotoxicity against human SR cells; assay type: functional, cell-based; in short: as §1
[7] = system: TK-10; assay: Cytotoxicity against human TK10 cells; assay type: functional, cell-based; in short: as §1
[8] = system: NCI-H322M; assay: Cytotoxicity against human NCI-H322M cells; assay type: functional, cell-based; in short: as §1

## C=C1C(=O)OC2C(=O)[C@H](C)CCC/C(C)=C/CC[C@@]3(C)O[C@@H]3C[C@@H]12 (stereo not given in full)
[1]
  inhibition: inactive

## C=C[C@H]1CC[C@H]2[C@@H]3CC=C4C[C@@H](O[C@@H]5OC[C@@H](O)[C@H](O)[C@H]5O)CC[C@]4(C)[C@H]3CC[C@]12C
[2]
  IC50: 2.8 µg/mL (≈ 6.47 µM)
[3]
  IC50: 6.6 µg/mL (≈ 15.3 µM)
[1]
  inhibition at 6.25 µg/mL: 52%
[4]
  IC50: 4.2 µg/mL (≈ 9.71 µM)

## C=C1C(=O)O[C@H]2C(=O)[C@H](C)CCC[C@](C)(OO)/C=C/C[C@@]3(C)O[C@@H]3C[C@@H]12 [UPROLIDE H]
[5]
  IC50: 0.01 µg/mL (≈ 0.0274 µM)
[1]
  inhibition: inactive
[6]
  IC50: 0.07 µg/mL (≈ 0.192 µM)

## C=C1C(=O)O[C@H]2C(=O)[C@H](C)CCC/C(C)=C/CC[C@@]3(C)O[C@@H]3C[C@@H]12
[7]
  IC50: 0.13 µg/mL (≈ 0.391 µM)
[8]
  IC50: 0.9 µg/mL (≈ 2.71 µM)
